One block for each compound: values may come before it.
Experiments:
Substance-K receptor = molecular target: T1, Substance-K receptor (Homo sapiens, UniProt P21452); experiment: Displacement of [125I]-NKA substance P binding to human urinary bladder membrane protein (NK2)
T1 sequence (P21452 whole entry): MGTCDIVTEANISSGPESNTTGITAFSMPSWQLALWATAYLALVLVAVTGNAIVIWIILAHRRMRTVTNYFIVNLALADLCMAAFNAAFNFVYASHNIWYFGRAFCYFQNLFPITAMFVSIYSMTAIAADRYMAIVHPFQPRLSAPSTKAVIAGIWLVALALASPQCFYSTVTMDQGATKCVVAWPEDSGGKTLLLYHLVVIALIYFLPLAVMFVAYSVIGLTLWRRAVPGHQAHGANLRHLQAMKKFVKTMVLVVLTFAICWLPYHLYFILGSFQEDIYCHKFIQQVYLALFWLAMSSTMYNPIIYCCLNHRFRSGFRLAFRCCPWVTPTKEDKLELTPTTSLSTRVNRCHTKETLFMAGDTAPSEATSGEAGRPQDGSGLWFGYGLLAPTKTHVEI
How it was run: (§1)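 Radioligand displacement at NK1 or NK2 sites, with Ki values averaged over two to eight determinations.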

Substance-P receptor = Substance-P receptor (Homo sapiens, UniProt P25103); experiment: Displacement of [125I]- substance P binding to human astrocytoma cells (NK1); how it was run: as §1
Substance-P receptor, sequence (P25103 whole entry): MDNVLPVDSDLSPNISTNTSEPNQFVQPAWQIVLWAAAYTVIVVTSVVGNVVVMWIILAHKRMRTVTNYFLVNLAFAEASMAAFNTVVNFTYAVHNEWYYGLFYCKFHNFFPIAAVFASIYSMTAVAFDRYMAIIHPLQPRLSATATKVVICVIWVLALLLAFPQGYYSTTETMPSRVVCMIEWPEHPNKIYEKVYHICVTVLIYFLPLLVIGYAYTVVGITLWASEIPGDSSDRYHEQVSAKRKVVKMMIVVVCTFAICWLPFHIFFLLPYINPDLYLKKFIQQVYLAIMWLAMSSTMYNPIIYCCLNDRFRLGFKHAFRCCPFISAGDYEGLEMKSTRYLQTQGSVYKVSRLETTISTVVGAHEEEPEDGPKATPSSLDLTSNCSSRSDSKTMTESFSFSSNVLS

Cavia porcellus = organism: Cavia porcellus; experiment: substance P induced guinea pig ileum
[1] = Functional antagonism by the ability to inhibit substance P induced 45 [Ca2+] efflux in human astrocytoma cells; format: cell-based
How it was run: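 Human astrocytoma cells stimulated with 3 nM substance P; the antagonist's inhibition of 45Ca2+ efflux was measured. Efflux seen without SP and antagonist was subtracted. Mean ± SEM from at least three experiments.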

Compound: CC(C)=CCc1cc(C(O)C2NC(=O)CNC(=O)[C@H](C(C)C)NC(=O)CNC(=O)[C@@H]3CCCN3C(=O)[C@@H](Cc3c[nH]c4ccccc34)NC(=O)CNC2=O)ccc1O (stereo partly drawn)
Ki (Substance-K receptor): 3.8 µM
Ki (Substance-P receptor): 8 µM
pA2 (Cavia porcellus): 5.23

Compound: CC(C)[C@@H]1NC(=O)CNC(=O)[C@@H]2CCCN2C(=O)C(Cc2c[nH]c3ccccc23)NC(=O)CNC(=O)[C@H](Cc2ccc(OC(C)(C)C)cc2)NC(=O)CNC1=O (single isomer, unassigned)
Ki (Substance-K receptor): 31 µM
Ki (Substance-P receptor): 93 µM

Compound: CC(C)[C@@H]1NC(=O)CNC(=O)[C@@H]2CCCN2C(=O)[C@@H](Cc2c[nH]c3ccccc23)NC(=O)CNC(=O)C(C(O)c2ccc(O)cc2)NC(=O)CNC1=O (stereo partly drawn)
Ki (Substance-K receptor): > 100 µM
Ki (Substance-P receptor): > 100 µM

Compound: COc1ccc(C(O)C2NC(=O)CNC(=O)[C@H](C(C)C)NC(=O)CNC(=O)[C@@H]3CCCN3C(=O)[C@@H](Cc3c[nH]c4ccccc34)NC(=O)CNC2=O)cc1CC=C(C)C (stereo partly drawn)
Ki (Substance-K receptor): 1.6 µM
Ki (Substance-P receptor): 0.12 µM
IC50 [1]: 0.43 µM

Compound: COc1ccc(C(O)C2NC(=O)CNC(=O)[C@H](C(C)C)NC(=O)CNC(=O)[C@@H]3CCCN3C(=O)[C@@H](Cc3c[nH]c4ccccc34)NC(=O)CNC2=O)cc1 (stereo partly drawn)
Ki (Substance-K receptor): 33 µM
Ki (Substance-P receptor): 18 µM

Compound: CC(C)[C@@H]1NC(=O)CNC(=O)[C@@H]2CCCN2C(=O)[C@@H](Cc2c[nH]c3ccccc23)NC(=O)CNC(=O)[C@H](Cc2ccc(O)cc2)NC(=O)CNC1=O
Ki (Substance-K receptor): > 100 µM
Ki (Substance-P receptor): > 100 µM

Now from value to compound:

Ki (Substance-K receptor): 27 µM
Ki (Substance-P receptor): 48 µM
Compound: CC(C)[C@@H]1NC(=O)CNC(=O)[C@@H]2CCCN2C(=O)[C@@H](Cc2c[nH]c3ccccc23)NC(=O)CNC(=O)[C@H](Cc2ccc(OC(C)(C)C)cc2)NC(=O)CNC1=O

Ki (Substance-K receptor): 73 µM
Ki (Substance-P receptor): 72 µM
Compound: COc1ccc(CC2NC(=O)CNC(=O)[C@H](C(C)C)NC(=O)CNC(=O)[C@@H]3CCCN3C(=O)[C@@H](Cc3c[nH]c4ccccc34)NC(=O)CNC2=O)cc1 (stereo partly drawn)

Source: ChEMBL document CHEMBL1127833, “Structure determination, pharmacological evaluation, and structure-activity studies of a new cyclic peptide substance P antagonist containing the new amino acid 3-prenyl-beta-hydroxytyrosine, isolated from Aspergillus flavipes” (J Med Chem, 1994)
